# Data from ChEMBL document CHEMBL2417485, “Quinazoline-based multi-tyrosine kinase inhibitors: synthesis, modeling, antitumor and antiangiogenic properties” (Eur J Med Chem, 2013).
# Active and inactive are the calls of the source. The rule behind the calls is not given here.
# How the values were obtained:
# [1] = system: NIH3T3; assay: Antiproliferative activity against mouse NIH/3T3 cells after 72 hrs by MTT assay; assay type: cell-based; settings: NIH3T3, 72 h
# [2] = system: A-431; assay: Antiproliferative activity against human A431 cells after 72 hrs by MTT assay; assay type: functional, cell-based; settings: A-431, 72 h
# [3] = Toxicity in mouse BNL 1ME A.7R.1 cells allografted Balb/c mouse model assessed as body weight loss at 50 mg/kg, ip daily measured after 3 days; assay type: organism-based; set-up: dose 50 mg/kg, route intraperitoneal; settings: in vivo, 72 h
# [4] = system: HUVEC; assay: Antiangiogenic activity in HUVEC assessed as reduction in cell migration at 1 uM after 4 hrs by matrigel assay; assay type: functional, cell-based; settings: Homo sapiens, in the assay text read “by modified Boyden chamber assay” for “by matrigel assay”
# How it was run: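 Modified Boyden chamber. HUVECs (3×10^4 cell/cm²) were placed on 5.0 µm pore inserts in basal medium with 1% FCS, ±1 µM compound; the lower chamber held growth-factor medium. After 4 h, cells were fixed, the upper side was swabbed, and membranes were DAPI-stained. Nuclei were counted in five fields per insert. Five repeats; results are the percent change from growth-factor-only controls.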
# [5] = biological target: T1, Platelet-derived growth factor receptor beta (Homo sapiens, UniProt P09619); assay: Inhibition of PDGFRbeta (unknown origin) at 1 uM
# T1 sequence (P09619 whole entry): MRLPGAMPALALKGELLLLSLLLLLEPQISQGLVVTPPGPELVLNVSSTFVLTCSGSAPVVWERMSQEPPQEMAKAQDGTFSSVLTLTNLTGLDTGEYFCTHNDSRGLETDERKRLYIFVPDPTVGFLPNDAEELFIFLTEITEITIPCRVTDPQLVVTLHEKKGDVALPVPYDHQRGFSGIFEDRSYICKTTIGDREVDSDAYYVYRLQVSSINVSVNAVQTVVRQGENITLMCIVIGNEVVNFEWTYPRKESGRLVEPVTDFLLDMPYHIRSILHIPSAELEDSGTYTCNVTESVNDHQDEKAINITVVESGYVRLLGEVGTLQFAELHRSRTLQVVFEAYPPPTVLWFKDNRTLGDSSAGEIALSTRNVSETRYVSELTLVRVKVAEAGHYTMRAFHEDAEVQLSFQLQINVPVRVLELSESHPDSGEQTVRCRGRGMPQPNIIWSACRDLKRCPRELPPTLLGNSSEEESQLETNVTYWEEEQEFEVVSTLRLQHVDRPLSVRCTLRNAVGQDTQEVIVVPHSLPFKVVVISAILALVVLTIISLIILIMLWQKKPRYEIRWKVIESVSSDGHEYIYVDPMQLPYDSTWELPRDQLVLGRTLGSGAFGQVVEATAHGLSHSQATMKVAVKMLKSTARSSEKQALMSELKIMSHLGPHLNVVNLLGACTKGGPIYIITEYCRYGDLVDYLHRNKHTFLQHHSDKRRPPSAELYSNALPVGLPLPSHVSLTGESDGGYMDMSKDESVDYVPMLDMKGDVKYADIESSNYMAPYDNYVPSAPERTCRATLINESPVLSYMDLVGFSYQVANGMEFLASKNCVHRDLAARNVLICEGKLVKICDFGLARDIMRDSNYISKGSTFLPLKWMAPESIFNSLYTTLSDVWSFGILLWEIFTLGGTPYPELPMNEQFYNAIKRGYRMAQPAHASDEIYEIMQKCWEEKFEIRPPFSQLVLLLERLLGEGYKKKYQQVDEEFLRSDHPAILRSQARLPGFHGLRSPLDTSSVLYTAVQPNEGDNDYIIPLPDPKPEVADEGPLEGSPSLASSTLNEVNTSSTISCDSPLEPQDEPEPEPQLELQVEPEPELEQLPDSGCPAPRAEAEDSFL
# [6] = biological target: Vascular endothelial growth factor receptor 2 (Homo sapiens) (UniProt P35968); assay: Inhibition of VEGFR2 (unknown origin) at 1 uM
# Sequence of Vascular endothelial growth factor receptor 2 (Homo sapiens) (P35968 whole entry): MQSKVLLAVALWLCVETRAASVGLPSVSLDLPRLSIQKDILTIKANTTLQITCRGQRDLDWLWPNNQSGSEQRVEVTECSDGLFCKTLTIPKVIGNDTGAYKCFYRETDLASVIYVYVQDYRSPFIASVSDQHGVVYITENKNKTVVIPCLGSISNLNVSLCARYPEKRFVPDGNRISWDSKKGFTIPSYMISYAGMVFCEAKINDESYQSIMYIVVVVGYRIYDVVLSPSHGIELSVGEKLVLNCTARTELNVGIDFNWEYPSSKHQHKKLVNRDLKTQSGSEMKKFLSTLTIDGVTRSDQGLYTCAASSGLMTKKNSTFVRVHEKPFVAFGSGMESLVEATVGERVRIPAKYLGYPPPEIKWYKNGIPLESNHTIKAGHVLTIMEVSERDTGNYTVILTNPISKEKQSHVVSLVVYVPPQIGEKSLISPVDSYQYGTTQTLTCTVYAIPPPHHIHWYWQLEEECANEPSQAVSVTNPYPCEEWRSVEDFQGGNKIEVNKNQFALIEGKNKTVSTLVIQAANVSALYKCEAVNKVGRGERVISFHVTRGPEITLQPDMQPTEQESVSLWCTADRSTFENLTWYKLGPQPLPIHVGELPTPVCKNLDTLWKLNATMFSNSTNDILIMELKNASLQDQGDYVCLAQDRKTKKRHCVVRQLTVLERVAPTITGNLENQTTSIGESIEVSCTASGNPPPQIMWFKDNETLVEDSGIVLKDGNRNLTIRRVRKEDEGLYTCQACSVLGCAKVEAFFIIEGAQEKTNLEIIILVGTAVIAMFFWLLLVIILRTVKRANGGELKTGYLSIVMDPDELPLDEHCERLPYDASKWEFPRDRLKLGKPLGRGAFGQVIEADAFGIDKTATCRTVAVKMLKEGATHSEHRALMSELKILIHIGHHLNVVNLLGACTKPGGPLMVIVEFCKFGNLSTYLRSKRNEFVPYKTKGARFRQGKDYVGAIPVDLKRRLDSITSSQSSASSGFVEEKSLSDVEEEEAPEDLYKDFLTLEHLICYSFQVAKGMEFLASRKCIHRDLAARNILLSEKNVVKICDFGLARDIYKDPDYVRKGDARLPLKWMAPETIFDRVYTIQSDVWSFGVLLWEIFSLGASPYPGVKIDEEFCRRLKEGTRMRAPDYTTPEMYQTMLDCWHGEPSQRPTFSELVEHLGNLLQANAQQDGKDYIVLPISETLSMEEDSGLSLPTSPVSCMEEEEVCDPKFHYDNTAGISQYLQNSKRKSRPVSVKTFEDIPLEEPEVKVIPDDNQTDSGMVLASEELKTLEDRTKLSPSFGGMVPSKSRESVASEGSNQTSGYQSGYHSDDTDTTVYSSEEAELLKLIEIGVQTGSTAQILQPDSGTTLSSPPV
# How it was run: (§1)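 Recombinant FGFR-1 or VEGFR-2 (final 200 ng/mL) in MOPS pH 7.2 buffer with MgCl2, EGTA, EDTA, DTT and BSA. Compound range was 1–0.01 µM. Reactions used myelin basic protein (0.2 mg/ml), 0.05 mM ATP and 0.25 μCi [γ-32P]ATP, 30 °C for 20 min.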
# [7] = biological target: Tyrosine-protein kinase ABL1 (Homo sapiens, UniProt P00519); assay: Inhibition of Abl (unknown origin)
# Sequence of Tyrosine-protein kinase ABL1 (P00519 whole entry): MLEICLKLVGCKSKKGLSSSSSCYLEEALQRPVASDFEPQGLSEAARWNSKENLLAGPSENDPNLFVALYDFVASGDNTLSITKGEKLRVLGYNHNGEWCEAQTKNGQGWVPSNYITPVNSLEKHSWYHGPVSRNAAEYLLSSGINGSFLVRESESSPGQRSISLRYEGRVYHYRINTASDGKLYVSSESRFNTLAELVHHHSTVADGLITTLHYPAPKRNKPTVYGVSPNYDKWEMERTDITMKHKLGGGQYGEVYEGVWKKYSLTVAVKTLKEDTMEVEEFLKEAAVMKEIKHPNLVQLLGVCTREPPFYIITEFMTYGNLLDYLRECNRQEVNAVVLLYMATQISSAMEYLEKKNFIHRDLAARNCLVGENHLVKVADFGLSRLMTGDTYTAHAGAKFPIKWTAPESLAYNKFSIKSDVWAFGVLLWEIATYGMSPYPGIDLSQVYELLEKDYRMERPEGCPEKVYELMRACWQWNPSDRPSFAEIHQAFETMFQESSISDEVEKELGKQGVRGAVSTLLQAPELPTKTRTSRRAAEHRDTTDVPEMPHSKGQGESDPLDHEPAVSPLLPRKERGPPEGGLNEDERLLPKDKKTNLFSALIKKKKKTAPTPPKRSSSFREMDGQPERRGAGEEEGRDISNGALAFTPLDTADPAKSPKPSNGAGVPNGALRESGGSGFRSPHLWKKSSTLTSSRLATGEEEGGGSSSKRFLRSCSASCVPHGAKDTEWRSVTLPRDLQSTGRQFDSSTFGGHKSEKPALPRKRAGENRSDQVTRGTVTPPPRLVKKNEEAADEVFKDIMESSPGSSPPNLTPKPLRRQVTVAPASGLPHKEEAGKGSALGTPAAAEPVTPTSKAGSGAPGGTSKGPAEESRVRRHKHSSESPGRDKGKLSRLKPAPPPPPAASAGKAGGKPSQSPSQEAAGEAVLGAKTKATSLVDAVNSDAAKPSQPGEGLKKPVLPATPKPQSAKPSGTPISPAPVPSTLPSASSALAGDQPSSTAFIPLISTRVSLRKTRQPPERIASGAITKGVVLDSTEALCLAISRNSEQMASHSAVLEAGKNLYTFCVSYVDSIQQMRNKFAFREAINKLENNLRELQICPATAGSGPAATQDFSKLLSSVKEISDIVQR
# [8] = biological target: Proto-oncogene tyrosine-protein kinase Src (Homo sapiens, UniProt P12931); assay: Inhibition of Src (unknown origin)
# Sequence of Proto-oncogene tyrosine-protein kinase Src (P12931 2-536 limits assumed): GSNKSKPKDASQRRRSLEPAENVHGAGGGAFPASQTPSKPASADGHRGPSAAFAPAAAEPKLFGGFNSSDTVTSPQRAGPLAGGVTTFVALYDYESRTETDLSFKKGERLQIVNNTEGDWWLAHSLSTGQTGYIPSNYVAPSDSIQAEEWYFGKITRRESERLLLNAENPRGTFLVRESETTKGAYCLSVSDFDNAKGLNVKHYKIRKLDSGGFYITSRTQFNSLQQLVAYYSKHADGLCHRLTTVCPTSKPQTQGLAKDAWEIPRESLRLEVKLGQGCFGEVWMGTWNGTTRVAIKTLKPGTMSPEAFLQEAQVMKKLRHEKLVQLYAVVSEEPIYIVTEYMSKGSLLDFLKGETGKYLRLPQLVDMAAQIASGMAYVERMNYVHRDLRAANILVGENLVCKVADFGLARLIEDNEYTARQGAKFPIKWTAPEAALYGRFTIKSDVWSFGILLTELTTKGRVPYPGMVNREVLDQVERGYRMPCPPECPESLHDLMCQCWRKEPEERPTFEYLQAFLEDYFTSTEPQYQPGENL
# [9] = biological target: Fibroblast growth factor receptor 1 (Homo sapiens, UniProt P11362); assay: Inhibition of FGFR1 (unknown origin); how it was run: as §1
# Sequence of Fibroblast growth factor receptor 1 (P11362 whole entry): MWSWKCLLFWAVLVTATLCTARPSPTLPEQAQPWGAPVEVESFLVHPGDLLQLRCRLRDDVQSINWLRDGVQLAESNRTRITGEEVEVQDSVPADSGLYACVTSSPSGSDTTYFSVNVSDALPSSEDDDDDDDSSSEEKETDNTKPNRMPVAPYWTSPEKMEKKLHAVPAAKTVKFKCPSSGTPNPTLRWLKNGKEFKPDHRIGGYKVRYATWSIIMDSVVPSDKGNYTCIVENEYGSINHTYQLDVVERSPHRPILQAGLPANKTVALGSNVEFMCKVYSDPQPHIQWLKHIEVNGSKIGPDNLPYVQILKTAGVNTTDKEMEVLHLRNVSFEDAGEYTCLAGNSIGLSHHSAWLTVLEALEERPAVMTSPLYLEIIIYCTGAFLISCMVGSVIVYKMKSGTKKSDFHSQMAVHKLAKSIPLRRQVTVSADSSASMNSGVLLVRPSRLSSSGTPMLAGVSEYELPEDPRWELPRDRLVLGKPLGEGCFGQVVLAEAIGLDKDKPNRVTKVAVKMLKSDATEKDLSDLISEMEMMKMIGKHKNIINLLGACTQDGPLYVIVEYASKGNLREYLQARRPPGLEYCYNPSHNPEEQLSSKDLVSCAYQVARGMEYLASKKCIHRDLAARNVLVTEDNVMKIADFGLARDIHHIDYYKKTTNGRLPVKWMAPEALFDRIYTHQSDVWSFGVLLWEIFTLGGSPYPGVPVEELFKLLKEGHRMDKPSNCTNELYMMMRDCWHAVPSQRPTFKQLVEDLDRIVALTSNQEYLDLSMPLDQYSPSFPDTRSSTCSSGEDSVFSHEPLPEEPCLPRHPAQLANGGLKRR
# [10] = biological target: Epidermal growth factor receptor (Homo sapiens, UniProt P00533); assay: Inhibition of EGFR (unknown origin)
# [11] = Antiproliferative activity against mouse BNL 1ME A.7R.1 cells after 72 hrs by MTT assay; assay type: functional, cell-based
# [12] = system: HT-29; assay: Antiproliferative activity against human HT-29 cells after 72 hrs by MTT assay; assay type: functional, cell-based; settings: HT-29, 72 h
# [13] = system: HeLa; assay: Antiproliferative activity against human HeLa cells after 72 hrs by MTT assay; assay type: functional, cell-based
# [14] = system: HUVEC; assay: Antiproliferative activity against HUVEC after 72 hrs by MTT assay; assay type: cell-based; settings: Homo sapiens
# [15] = Antiproliferative activity against human MCF7/beta cells after 72 hrs by MTT assay; assay type: functional, cell-based; settings: MCF7, 72 h
# [16] = system: Mus musculus; assay: Inhibition of FGF2-induced neovascularization in C57/BL6 mouse assessed as reduction in hemoglobin concentration in matrigel plug at 1 uM, sc measured after 7 days; assay type: functional, organism-based
# How it was run: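 Three-month-old C57/BL6 mice under isoflurane received 0.5 mL Matrigel GFR subcutaneously into the flank. The gel contained heparin (12 U.I.), ±FGF-2 200 ng/plug and 1 µM compound. After 7 days, plugs were removed and steeped overnight at 4 °C in 0.1% Brij-35/PBS. Hemoglobin was measured with Drabkin's reagent at 540 nm.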
# [17] = system: HUVEC; assay: Antiproliferative activity against HUVEC assessed as reduction in cell viability at 10 uM after 24 hrs by MTT assay; assay type: cell-based; settings: human
# How it was run: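 Primary HUVECs (passage ≤5) were seeded at 1×10^4 cell/cm² and grown for 24 h. They were exposed to compound at 10 μM for 24 h (20 h, then MTT 0.50 mg/ml for 4 h). Absorbance was read at 570 nm. Results are the percent change from untreated cultures; mean ± SD of ≥3 experiments.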
# [18] = system: HUVEC; assay: Induction of apoptosis in HUVEC assessed as mono-/oligo-nucleosome formation at 10 uM after 24 hrs by ELISA; assay type: functional, cell-based; settings: Homo sapiens
# [19] = system: HUVEC; assay: Antiangiogenic activity in HUVEC assessed as effect on number of cell meshwork at 0.1 uM after 18 hrs; settings: Homo sapiens
# [20] = system: HUVEC; assay: Antiangiogenic activity in HUVEC assessed as disruption of tube-like structures at 0.1 uM after 18 hrs by phase contrast microscopy; settings: Homo sapiens
# [21] = system: Mus musculus; assay: Antitumor activity against mouse BNL 1ME A.7R.1 cells allografted in Balb/c mouse assessed as tumor growth inhibition at 50 mg/kg, ip daily measured after 7 days; assay type: functional, organism-based; set-up: dose 50 mg/kg
# How it was run: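 Male Balb/c mice, 10 weeks old, received 10⁷ BNL 1ME A.7R.1 cells in PBS subcutaneously in the dorsal region. From day 7, mice were dosed daily ip with 50 mg/kg in 0.9% NaCl with 5% PEG 400 and 0.5% Tween 80, or vehicle. Tumors were measured daily for 7 days by caliper (V = AB²/2). Mean ± SEM, five animals per group.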
# [22] = biological target: T1, Platelet-derived growth factor receptor beta; assay: Inhibition of PDGFRbeta (unknown origin)
# [23] = system: HUVEC; assay: Antiangiogenic activity in HUVEC assessed as decrease in dimensional parameters at 0.1 uM after 18 hrs; settings: Homo sapiens
compound,measurement,setting,value
Cc1cccc(Nc2ncnc3cc4c(cc23)OCO4)n1,IC50,[1],> 10000 nM
same,IC50,[2],> 10000 nM
Brc1cccc(Nc2ncnc3c2ccc2ccccc23)c1,IC50,[1],> 10000 nM
same,IC50,[2],> 10000 nM
Cl.c1ccc(-c2cccc(Nc3ncnc4cc5c(cc34)OCCCO5)c2)cc1,Activity,[3],Toxic
same,inhibition,[4],Active
same,inhibition,[5],40%
same,inhibition,[6],30%
same,IC50,[7],56 nM
same,IC50,[8],645 nM
same,IC50,[9],63 nM
same,IC50,[10],27 nM
same,IC50,[11],3000 nM
same,IC50,[1],920 nM
same,IC50,[2],660 nM
same,IC50,[12],710 nM
same,IC50,[13],5490 nM
same,IC50,[14],910 nM
same,IC50,[15],700 nM
same,inhibition,[16],Active
same,Activity,[17],Toxic
same,Activity,[18],Active
same,Activity,[19],Active
same,Activity,[20],inactive
C=CCOc1cc2ncnc(Nc3cccc(Br)c3)c2cc1OC,IC50,[1],> 10000 nM
same,IC50,[2],4490 nM
Cc1cccc(Nc2ncnc3cc4c(cc23)OCCO4)n1,IC50,[1],> 10000 nM
same,IC50,[2],> 10000 nM
Cc1cccc(Nc2ncnc3cc4c(cc23)n(C)c(=O)n4C)c1,IC50,[1],> 10000 nM
same,IC50,[2],> 10000 nM
Cl.c1ccc(-c2cccc(Nc3ncnc4cc5c(cc34)OCO5)c2)cc1,TGI,[21],Active
same,inhibition,[4],Active
same,IC50,[7],51 nM
same,IC50,[8],32 nM
same,IC50,[22],243 nM
same,IC50,[9],63 nM
same,IC50,[11],2800 nM
same,IC50,[1],600 nM
same,IC50,[12],950 nM
same,IC50,[14],750 nM
same,inhibition,[16],Active
same,Activity,[17],Non-toxic
same,Activity,[18],inactive
same,Activity,[19],Active
same,Activity,[20],inactive
CS(=O)(=O)Nc1cccc(Nc2ncnc3cc4c(cc23)OCO4)c1,IC50,[1],> 10000 nM
same,IC50,[2],> 10000 nM
Cn1c(=O)n(C)c2cc3c(Nc4cccc(Br)c4)ncnc3cc21,IC50,[1],> 10000 nM
same,IC50,[2],> 10000 nM
C=CCOc1cc2ncnc(Nc3cccc(C(F)(F)F)c3)c2cc1OC,IC50,[1],> 10000 nM
same,IC50,[2],5950 nM
FC(F)(F)c1cccc(Nc2ncnc3c2ccc2ccccc23)c1,IC50,[1],> 10000 nM
same,IC50,[2],> 10000 nM
Cc1cccc(Nc2ncnc3c2ccc2ccccc23)c1,IC50,[1],> 10000 nM
same,IC50,[2],> 10000 nM
Cn1c(=O)n(C)c2cc3c(Nc4cccc(C(F)(F)F)c4)ncnc3cc21,IC50,[1],> 10000 nM
same,IC50,[2],> 10000 nM
CS(=O)(=O)Nc1cccc(Nc2ncnc3cc4c(cc23)OCCO4)c1,IC50,[1],> 10000 nM
same,IC50,[2],> 10000 nM
COc1cc2ncnc(Nc3cccc(Br)c3)c2cc1OC,inhibition,[4],Active
same,IC50,[11],9500 nM
same,IC50,[1],> 10000 nM
same,IC50,[12],> 10000 nM
same,IC50,[13],> 10000 nM
same,IC50,[14],4060 nM
same,IC50,[15],8210 nM
same,inhibition,[16],inactive
same,Activity,[19],Active
same,Activity,[20],inactive
C=CCOc1cc2ncnc(Nc3cccc(C)c3)c2cc1OC,IC50,[1],6600 nM
same,IC50,[2],8450 nM
Cc1ccnc(Nc2ncnc3cc4c(cc23)OCCO4)c1,IC50,[1],6600 nM
same,IC50,[2],5170 nM
Cl.c1ccc(-c2cccc(Nc3ncnc4cc5c(cc34)OCCO5)c2)cc1,TGI,[21],inactive
same,inhibition,[4],Active
same,inhibition,[6],50%
same,IC50,[7],24 nM
same,IC50,[8],642 nM
same,IC50,[22],100 nM
same,IC50,[9],178 nM
same,IC50,[11],2700 nM
same,IC50,[1],600 nM
same,IC50,[12],680 nM
same,IC50,[13],620 nM
same,IC50,[14],80 nM
same,IC50,[15],740 nM
same,inhibition,[16],Active
same,Activity,[17],Toxic
same,Activity,[18],Active
same,Activity,[19],Active
same,Activity,[23],Active
same,Activity,[20],Active
Cc1ccnc(Nc2ncnc3cc4c(cc23)OCO4)c1,IC50,[1],> 10000 nM
same,IC50,[2],> 10000 nM
